{"data": "Experimental data gathered from unrelated publications", "target": "Tyrosine-protein kinase ABL2 (ABL2, Homo sapiens, UniProt P42684)", "note": "Compare with care: the assays were run in different laboratories."}
{"Compound": "O=C(NCCCN1CCOCC1)c1ccc(Nc2nccc(-c3cc4ccccc4s3)n2)cc1", "effect on": "binding", "technique": "competition with immobilised ligand", "tested at": "1 µM", "remaining binding [%]": 85}
{"Compound": "CN(CCCC(F)(F)F)c1nccc(-c2cnn3ncccc23)n1", "effect on": "binding", "tested at": "1 µM", "remaining binding [%]": 93}
{"Compound": "CS(=O)(=O)CCNCc1ccc(-c2ccc3ncnc(Nc4ccc(OCc5cccc(F)c5)c(Cl)c4)c3c2)o1", "effect on": "cell-free assay", "technique": "competition with immobilised ligand", "tested at": "10 µM", "remaining binding [%]": 100}
{"Compound": "CNC(=O)[C@@H]1CC[C@@H](n2c(-c3ccc4cnccc4c3)nc3ccc(C(=O)NCc4cccc(C(N)=O)c4)cc32)C1", "effect on": "binding", "technique": "competition with immobilised ligand", "tested at": "1 µM", "remaining binding [%]": 98}
{"Compound": "Cc1cnc(Nc2ccc(C(=O)N3CCC(N4CCCC4)CC3)cc2)nc1-c1cc2ccccc2s1", "effect on": "binding", "technique": "competition with immobilised ligand", "tested at": "1 µM", "remaining binding [%]": 43}
{"Compound": "CNC(=O)c1cc(Oc2ccc(NC(=O)Nc3ccc(Cl)c(C(F)(F)F)c3)cc2)ccn1", "effect on": "cell-free assay", "technique": "competition with immobilised ligand", "tested at": "10 µM", "remaining binding [%]": 33}
{"Compound": "Cc1cnn2ncc(-c3ccnc(N(C)C)n3)c2c1", "effect on": "binding", "tested at": "1 µM", "remaining binding [%]": 100}
{"Compound": "Cc1nc(Cc2cccc(C(F)(F)F)c2)sc1-c1ccc(C(N)=O)nc1", "effect on": "cell-free assay", "technique": "competition with immobilised ligand", "tested at": "1 µM", "remaining binding [%]": 100}
{"Compound": "COc1ncc2cc3ccccc3nc2c1C#N", "effect on": "cell-free assay", "technique": "competition with immobilised ligand", "tested at": "5 µM", "remaining binding [%]": 96}
{"Compound": "CN(C)c1nccc(-c2cnn3ncccc23)n1", "effect on": "binding", "tested at": "1 µM", "remaining binding [%]": 99}
{"Compound": "COc1cccc(CNC(=O)c2nc3scc(COCc4ccc(C(=O)O)cc4)c3c(=O)[nH]2)c1", "effect on": "cell-free assay", "technique": "competition with immobilised ligand", "tested at": "1 µM", "remaining binding [%]": 82.2}
{"Compound": "CN(C)c1nccc(-c2cnc3ncccn23)n1", "effect on": "binding", "tested at": "1 µM", "remaining binding [%]": 99}
{"Compound": "O=C(NCCCC1CCCCC1)c1ccc(CNC(=O)c2cnn(-c3ccccc3)c2C(F)(F)F)cc1", "effect on": "cell-free assay", "technique": "competition with immobilised ligand", "tested at": "0.1 µM", "remaining binding [%]": 87}
{"Compound": "CN1CC[C@H](c2c(O)cc(O)c3c(=O)cc(-c4ccccc4Cl)oc23)[C@H](O)C1", "effect on": "cell-free assay", "technique": "competition with immobilised ligand", "tested at": "10 µM", "remaining binding [%]": 80}
{"Compound": "CC(C)(O)c1cncc(-c2nc3ccc(F)cc3n2C2CC2)c1", "effect on": "cell-free assay", "technique": "competition with immobilised ligand", "tested at": "1 µM", "remaining binding [%]": 100}
{"Compound": "CCN(CC)CCNC(=O)c1c(C)[nH]c(/C=C2\\C(=O)Nc3ccc(F)cc32)c1C", "effect on": "cell-free assay", "technique": "competition with immobilised ligand", "tested at": "0.1 µM", "remaining binding [%]": 92}
{"Compound": "CNCc1ccccc1-c1csc([C@@H](C)Nc2nc(C)nc3cc(OC)c(OC)cc23)c1", "effect on": "cell-free assay", "technique": "competition with immobilised ligand", "tested at": "1 µM", "remaining binding [%]": 100}
{"Compound": "O=C(Nc1c[nH]nc1C(=O)NC1CCNCC1)c1cc(F)cc(F)c1", "effect on": "binding", "technique": "competition with immobilised ligand", "tested at": "1 µM", "remaining binding [%]": 100}
{"Compound": "CCN1CCN(Cc2ccc(C(=O)Nc3ccc(C)c(Oc4ccc5c(c4)CC(=O)N5)c3)cc2C(F)(F)F)CC1", "effect on": "binding", "technique": "competition with immobilised ligand", "tested at": "1 µM", "remaining binding [%]": 20}
{"Compound": "Cc1c(-c2ccccc2)oc2c(C(=O)OCCN3CCCCC3)cccc2c1=O", "effect on": "cell-free assay", "technique": "competition with immobilised ligand", "tested at": "0.1 µM", "remaining binding [%]": 100}
{"Compound": "C[C@H]1CCN(c2nccc(-c3cnn4ncccc34)n2)C1", "effect on": "binding", "tested at": "1 µM", "remaining binding [%]": 78}
{"Compound": "COC(=O)Nc1nc2cc(C(=O)c3ccccc3)ccc2[nH]1", "effect on": "cell-free assay", "technique": "competition with immobilised ligand", "tested at": "0.1 µM", "remaining binding [%]": 100}
{"Compound": "CS(=O)(=O)N1CCCC(NC(=O)[C@H](CCC2CCCCC2)NC(=O)c2ccc(CNC(=O)c3cnc4ccccn34)cc2)C1 (stereo partly drawn)", "effect on": "cell-free assay", "technique": "competition with immobilised ligand", "tested at": "0.1 µM", "remaining binding [%]": 56}
{"Compound": "COc1cc2ncnc(Nc3ccc(F)c(Cl)c3)c2cc1OCCCN1CCOCC1", "effect on": "cell-free assay", "technique": "competition with immobilised ligand", "tested at": "0.1 µM", "remaining binding [%]": 100}
{"Compound": "c1cncc(-c2cccc(Nc3nccc(NC4CCCCC4)n3)c2)c1", "effect on": "binding", "technique": "competition with immobilised ligand", "tested at": "10 µM", "remaining binding [%]": 56}
{"Compound": "CN(c1nccc(-c2cnn3ncccc23)n1)C1CC1", "effect on": "binding", "tested at": "1 µM", "remaining binding [%]": 99}
{"Compound": "CSc1cccnc1N1CCN(Cc2nc3ccccc3[nH]2)CC1", "effect on": "cell-free assay", "technique": "competition with immobilised ligand", "tested at": "1 µM", "remaining binding [%]": 98}
{"Compound": "CCN(CC)Cc1cc(Nc2ccnc3cc(Cl)ccc23)ccc1O", "effect on": "cell-free assay", "technique": "competition with immobilised ligand", "tested at": "0.1 µM", "remaining binding [%]": 97}
{"Compound": "O=C(c1ccc(Nc2nccc(-c3cc4ccccc4s3)n2)cc1)N1CCC(N2CCCC2)CC1", "effect on": "binding", "technique": "competition with immobilised ligand", "tested at": "1 µM", "remaining binding [%]": 77}
{"Compound": "N#CC1(c2ccccn2)CCN(Cc2cc(C(=O)N3CCCC3)c(=O)n3ccccc23)CC1", "effect on": "cell-free assay", "technique": "competition with immobilised ligand", "tested at": "1 µM", "remaining binding [%]": 100}
